# Test results: ChEMBL document CHEMBL1134486, “Synthesis and biological evaluation of purine-containing butenolides” (J Med Chem, 2001)
# Target: T1, Adenosine deaminase (Bos taurus) (UniProt P56658)
# T1 sequence (whole entry): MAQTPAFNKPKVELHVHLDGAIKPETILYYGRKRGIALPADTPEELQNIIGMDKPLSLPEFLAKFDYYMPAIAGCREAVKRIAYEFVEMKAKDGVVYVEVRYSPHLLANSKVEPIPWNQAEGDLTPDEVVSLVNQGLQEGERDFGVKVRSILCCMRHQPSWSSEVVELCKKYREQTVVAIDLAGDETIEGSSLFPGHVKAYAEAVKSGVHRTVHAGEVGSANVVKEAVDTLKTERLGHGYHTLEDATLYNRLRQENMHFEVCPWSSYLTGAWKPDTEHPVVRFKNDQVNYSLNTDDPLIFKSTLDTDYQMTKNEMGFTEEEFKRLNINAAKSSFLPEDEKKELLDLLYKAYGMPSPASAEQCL
# Assay: Relative Vmax value of the compound
# Outline: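 Deamination rates followed with calf mucosal ADA (EC 3.5.4.4) in buffer solutions; Km and Vmax relative to adenosine as substrate; inhibition (Ki) assessed with adenosine as substrate.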
smiles,measurement,value
Nc1ncnc2c1ncn2[C@@H]1O[C@H](CO)[C@@H](O)[C@H]1O,Relative Vmax,1
